Results as given in ChEMBL document CHEMBL1134480, “Antiplasmodial activity and cytotoxicity of bis-, tris-, and tetraquinolines with linear or cyclic amino linkers” (J Med Chem, 2001).

Legend:
MRC5 [1] = assay: Cytotoxicity against MRC-5 cells at concentration 1 uM; assay type: functional; details: Homo sapiens
Method in brief: (§1)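 MRC-5 human embryonic lung diploid cells were seeded at 5000 per well. After 24 h the cells were washed and exposed to 2-fold drug dilutions in RPMI + 5% FCS, with final DMSO below 0.5%. Incubation was 7 days at 37 °C in 5% CO2. Viability was read by MTT absorbance at 540 nm.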

MRC5 [2] = assay: Cytotoxicity against MRC-5 cells at concentration 32 uM; assay type: functional; details: Homo sapiens; method in brief: as §1
MRC5 [3] = assay: Cytotoxicity against MRC-5 cells at concentration 0.5 uM; assay type: functional; details: Homo sapiens; method in brief: as §1
MRC5 [4] = assay: Cytotoxicity against MRC-5 cells at concentration 8 uM; assay type: functional; details: Homo sapiens; method in brief: as §1
Mus musculus [5] = species: Mus musculus; assay: In vitro cytotoxic activity against mouse peritoneal macrophages at a concentration 8 uM; Non-toxic; assay type: functional
Mus musculus [6] = species: Mus musculus; assay: In vitro cytotoxic activity against mouse peritoneal macrophages at a concentration 2 uM; Non-toxic; assay type: functional
Plasmodium falciparum [7] = assay: In vitro growth inhibition of Plasmodium falciparum FcB1R; assay type: functional, organism-based
Method in brief: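 Asynchronous P. falciparum cultures were grown in human erythrocytes at 0.5% parasitemia and 1% hematocrit. They were exposed to serial drug dilutions, with DMSO ≤0.1%, for 24 h at 37 °C before adding 0.5 µCi [3H]hypoxanthine per well. Inhibition was measured as incorporated radioactivity versus drug-free controls on the same plate. IC50 came from concentration–response curves, reported as mean ± SD of three independent experiments; FcB1R used several experiments.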

[8] = In vitro cytotoxic activity against mouse peritoneal macrophages at a concentration 32 uM; Toxic; assay type: toxicity
[9] = In vitro cytotoxic activity against mouse peritoneal macrophages at a concentration 8 uM; Toxic; assay type: toxicity
[10] = In vitro cytotoxicity against mouse peritoneal macrophages at concentration 32 uM; Toxic; assay type: toxicity
Plasmodium falciparum [11] = assay: In vitro growth inhibition of Plasmodium falciparum W2; assay type: functional, organism-based
Plasmodium falciparum [12] = assay: In vitro growth inhibition of Plasmodium falciparum D6; assay type: functional, organism-based
Plasmodium falciparum [13] = assay: In vitro growth inhibition of Plasmodium falciparum F32; assay type: functional, organism-based

SMILES | cytotoxicity at 1 µM (MRC5 [1]) [%] | cytotoxicity at 32 µM (MRC5 [2]) [%] | cytotoxicity at 0.5 µM (MRC5 [3]) [%] | cytotoxicity at 8 µM (MRC5 [4]) [%] | Cytotoxicity (Mus musculus [5]) | Cytotoxicity (Mus musculus [6]) | IC50 (Plasmodium falciparum [7]) [µM] | Cytotoxicity [8] | Cytotoxicity [9] | Cytotoxicity [10] | IC50 (Plasmodium falciparum [11]) [µM] | IC50 (Plasmodium falciparum [12]) [µM] | IC50 (Plasmodium falciparum [13]) [µM]
NCCC(=O)N1CCN(c2ccnc3cc(Cl)ccc23)CCN(c2ccnc3cc(Cl)ccc23)CC1 | 0 | 0 | 0 | 0 | Not toxic | Not toxic | > 1 |  |  |  |  |  | 
O=C(CCCCN1CCCCC1)N1CCN(c2ccnc3cc(Cl)ccc23)CCN(c2ccnc3cc(Cl)ccc23)CC1 | 0 | 92 | 0 | 92 |  | Not toxic | 0.132 | Toxic | Toxic |  |  |  | 
O=C(CCCOCc1ccccc1)N1CCN(c2ccnc3cc(Cl)ccc23)CCN(c2ccnc3cc(Cl)ccc23)CC1 | 0 | 14 | 0 | 0 | Not toxic | Not toxic | 1 |  |  | Toxic |  |  | 
Clc1ccc2c(NCCN(CCNc3ccnc4cc(Cl)ccc34)Cc3ccnc4ccccc34)ccnc2c1 | 0 | 0 | 0 | 0 | Not toxic | Not toxic | > 1 |  |  |  |  |  | 
CC(NC(=O)OC(C)(C)C)C(=O)N1CCN(c2ccnc3cc(Cl)ccc23)CCN(c2ccnc3cc(Cl)ccc23)CC1 (stereo not given) | 0 | 0 | 0 | 0 | Not toxic | Not toxic | 0.463 |  |  |  |  |  | 
O=C(CCCO)N1CCN(c2ccnc3cc(Cl)ccc23)CCN(c2ccnc3cc(Cl)ccc23)CC1 | 0 | 0 | 0 | 0 | Not toxic | Not toxic | 0.93 |  |  |  |  |  | 
NC(=O)CCC(=O)N1CCN(c2ccnc3cc(Cl)ccc23)CCN(c2ccnc3cc(Cl)ccc23)CC1 | 0 | 0 | 0 | 0 | Not toxic | Not toxic | 0.98 |  |  |  |  |  | 
NCCN(CCNc1ccnc2cc(Cl)ccc12)CCNc1ccnc2cc(Cl)ccc12 | 0 | 51 | 0 | 0 | Not toxic | Not toxic | 0.606 |  |  |  |  |  | 
O=C(CCCCCCCCCCC(=O)N1CCN(c2ccnc3cc(Cl)ccc23)CCN(c2ccnc3cc(Cl)ccc23)CC1)N1CCN(c2ccnc3cc(Cl)ccc23)CCN(c2ccnc3cc(Cl)ccc23)CC1 | 0 | 0 | 0 | 0 | Not toxic | Not toxic | 0.0791 |  |  |  | 0.18 | 0.123 | 0.133
N=C(N)NCCC(=O)N1CCN(c2ccnc3cc(Cl)ccc23)CCN(c2ccnc3cc(Cl)ccc23)CC1 | 0 | 0 | 0 | 0 | Not toxic | Not toxic | > 1 |  |  |  |  |  | 
O=C(CCCC(=O)N1CCN(c2ccnc3cc(Cl)ccc23)CCN(c2ccnc3cc(Cl)ccc23)CC1)N1CCNCCN(c2ccnc3cc(Cl)ccc23)CC1 | 0 | 0 | 0 | 0 | Not toxic | Not toxic | 0.275 |  |  |  |  |  | 
O=C(O)CCC(=O)N1CCN(c2ccnc3cc(Cl)ccc23)CCN(c2ccnc3cc(Cl)ccc23)CC1 | 1 | 0 | 0 | 0 | Not toxic | Not toxic | > 1 |  |  |  |  |  | 
O=C(CCC(=O)N1CCN(c2ccnc3cc(Cl)ccc23)CCN(c2ccnc3cc(Cl)ccc23)CC1)N1CCN(c2ccnc3cc(Cl)ccc23)CCN(c2ccnc3cc(Cl)ccc23)CC1 | 0 | 0 | 0 | 0 | Not toxic | Not toxic | 0.0381 |  |  |  | 0.0295 | 0.0219 | 0.0237
CC(C)(C)OC(=O)NCCC(=O)N1CCN(c2ccnc3cc(Cl)ccc23)CCN(c2ccnc3cc(Cl)ccc23)CC1 | 0 | 100 | 0 | 0 | Not toxic | Not toxic | > 1 |  |  | Toxic |  |  | 
O=C(c1ccc(C(=O)N2CCN(c3ccnc4cc(Cl)ccc34)CCN(c3ccnc4cc(Cl)ccc34)CC2)cc1)N1CCN(c2ccnc3cc(Cl)ccc23)CCN(c2ccnc3cc(Cl)ccc23)CC1 | 0 | 0 | 0 | 0 | Not toxic | Not toxic | 0.266 |  |  |  |  |  | 
Clc1ccc2c(N3CCNCCNCC3)ccnc2c1 | 0 | 0 | 0 | 0 | Not toxic | Not toxic | > 1 |  |  |  |  |  | 
O=C(CCCC(=O)N1CCN(c2ccnc3cc(Cl)ccc23)CCN(c2ccnc3cc(Cl)ccc23)CC1)N1CCNCCNCC1 | 0 | 0 | 0 | 0 | Not toxic | Not toxic | > 1 |  |  |  |  |  | 
O=C(O)CCCC(=O)N1CCN(c2ccnc3cc(Cl)ccc23)CCN(c2ccnc3cc(Cl)ccc23)CC1 | 0 | 0 | 0 | 0 | Not toxic | Not toxic | 0.94 |  |  |  |  |  | 
CC(N)C(=O)N1CCN(c2ccnc3cc(Cl)ccc23)CCN(c2ccnc3cc(Cl)ccc23)CC1 (stereo not given) | 0 | 88 | 0 | 0 |  | Not toxic | 0.228 | Toxic | Toxic |  |  |  | 
O=C(CNCC(=O)N1CCN(c2ccnc3cc(Cl)ccc23)CCN(c2ccnc3cc(Cl)ccc23)CC1)N1CCN(c2ccnc3cc(Cl)ccc23)CCN(c2ccnc3cc(Cl)ccc23)CC1 | 0 | 0 | 0 | 0 | Not toxic | Not toxic | 0.103 |  |  |  |  |  | 
